Measured values taken from ChEMBL document CHEMBL1154061, “Synthesis and in vitro antibacterial activity of 7-(4-alkoxyimino-3-amino-3-methylpiperidin-1-yl)fluoroquinolone derivatives” (Eur J Med Chem, 2009).
Values after ≈ are worked out from the molar mass of the structure shown.

Experiments:
[1] = tested on: Klebsiella pneumoniae; assay: Antibacterial activity against Klebsiella pneumoniae 7 after 18 to 24 hrs by twofold serial dilution method; assay type: functional
How it was run: (§1)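 Agar media, standard twofold serial dilution (NCCLS M100-S11 basis). Plates incubated at 35 °C for 18–24 h. MIC taken as the lowest compound concentration giving complete inhibition of visible bacterial growth.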

[2] = tested on: Staphylococcus epidermidis; assay: Antibacterial activity against Staphylococcus epidermidis ATCC 12228 after 18 to 24 hrs by twofold serial dilution method; assay type: functional; how it was run: as §1
[3] = Cytotoxicity against african green monkey Vero cells assessed as cell viability after 72 hrs by MTT assay; assay type: cell-based; conditions: chlorocebus sabaeus
[4] = tested on: Streptococcus pneumoniae; assay: Antibacterial activity against Streptococcus pneumoniae 97100 after 18 to 24 hrs by twofold serial dilution method; assay type: functional; how it was run: as §1
[5] = tested on: Staphylococcus epidermidis; assay: Antibacterial activity against methicillin-resistant Staphylococcus epidermidis 05-1 after 18 to 24 hrs by twofold serial dilution method; assay type: functional
How it was run: (§2)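 Agar twofold serial dilution MIC. Plates incubated at 35 °C for 18–24 h. MIC taken as the lowest compound concentration giving complete inhibition of visible bacterial growth.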

[6] = tested on: Staphylococcus aureus; assay: Antibacterial activity against Staphylococcus aureus ATCC 29213 after 18 to 24 hrs by twofold serial dilution method; assay type: functional; how it was run: as §1
[7] = tested on: Pseudomonas aeruginosa; assay: Antibacterial activity against Pseudomonas aeruginosa 17 after 18 to 24 hrs by twofold serial dilution method; assay type: functional; how it was run: as §1
[8] = tested on: Enterobacter cloacae; assay: Antibacterial activity against Enterobacter cloacae 45301 after 18 to 24 hrs by twofold serial dilution method; assay type: functional; how it was run: as §1
[9] = tested on: Enterococcus faecalis; assay: Antibacterial activity against Enterococcus faecalis ATCC 29212 after 18 to 24 hrs by twofold serial dilution method; assay type: functional; how it was run: as §1
[10] = tested on: Staphylococcus aureus; assay: Antibacterial activity against methicillin-resistant Staphylococcus aureus 05-3 after 18 to 24 hrs by twofold serial dilution method; assay type: functional; how it was run: as §2
[11] = tested on: Escherichia coli; assay: Antibacterial activity against Escherichia coli 26 after 18 to 24 hrs by twofold serial dilution method; assay type: functional; how it was run: as §1
[12] = tested on: Streptococcus pyogenes; assay: Antibacterial activity against Streptococcus pyogenes 9619 after 18 to 24 hrs by twofold serial dilution method; assay type: functional; how it was run: as §1
[13] = tested on: Shigella sonnei; assay: Antibacterial activity against Shigella sonnei 51592 after 18 to 24 hrs by twofold serial dilution method; assay type: functional; how it was run: as §1

## CO/N=C1/CCN(c2c(F)cc3c(=O)c(C(=O)O)cn(CCF)c3c2F)CC1(C)N (centres undefined)
[1]
  MIC: 4 µg/mL (≈ 9.38 µM)
[2]
  MIC: 1 µg/mL (≈ 2.35 µM)
[3]
  CC50 at 72 h: 626 µM
[4]
  MIC: 16 µg/mL (≈ 37.5 µM)
[5]
  MIC: > 128 µg/mL
[6]
  MIC: 1 µg/mL (≈ 2.35 µM)
[7]
  MIC: 32 µg/mL (≈ 75 µM)
[8]
  MIC: 8 µg/mL (≈ 18.8 µM)
[9]
  MIC: 8 µg/mL (≈ 18.8 µM)
[10]
  MIC: > 128 µg/mL
[11]
  MIC: 4 µg/mL (≈ 9.38 µM)
[12]
  MIC: 16 µg/mL (≈ 37.5 µM)
[13]
  MIC: 8 µg/mL (≈ 18.8 µM)

## CO/N=C1/CCN(c2nc3c(cc2F)c(=O)c(C(=O)O)cn3-c2ccc(F)cc2F)CC1(C)N (centres undefined)
[1]
  MIC: 8 µg/mL (≈ 16.8 µM)
[2]
  MIC: 2 µg/mL (≈ 4.21 µM)
[3]
  CC50 at 72 h: 259 µM
[4]
  MIC: 8 µg/mL (≈ 16.8 µM)
[5]
  MIC: > 128 µg/mL
[6]
  MIC: 1 µg/mL (≈ 2.1 µM)
[7]
  MIC: 32 µg/mL (≈ 67.3 µM)
[8]
  MIC: 16 µg/mL (≈ 33.7 µM)
[9]
  MIC: 8 µg/mL (≈ 16.8 µM)
[10]
  MIC: > 128 µg/mL
[11]
  MIC: 8 µg/mL (≈ 16.8 µM)
[12]
  MIC: > 128 µg/mL
[13]
  MIC: 8 µg/mL (≈ 16.8 µM)

## CCO/N=C1/CCN(c2nc3c(cc2F)c(=O)c(C(=O)O)cn3-c2ccc(F)cc2F)CC1(C)N (centres undefined)
[1]
  MIC: 8 µg/mL (≈ 16.3 µM)
[2]
  MIC: 1 µg/mL (≈ 2.04 µM)
[3]
  CC50 at 72 h: 31.4 µM
[4]
  MIC: 16 µg/mL (≈ 32.7 µM)
[5]
  MIC: > 128 µg/mL
[6]
  MIC: 1 µg/mL (≈ 2.04 µM)
[7]
  MIC: 64 µg/mL (≈ 131 µM)
[8]
  MIC: 16 µg/mL (≈ 32.7 µM)
[9]
  MIC: 4 µg/mL (≈ 8.17 µM)
[10]
  MIC: 128 µg/mL (≈ 262 µM)
[11]
  MIC: 8 µg/mL (≈ 16.3 µM)
[12]
  MIC: 128 µg/mL (≈ 262 µM)
[13]
  MIC: 16 µg/mL (≈ 32.7 µM)

## CCO/N=C1/CCN(c2c(F)cc3c(=O)c(C(=O)O)cn(CCF)c3c2F)CC1(C)N (centres undefined)
[1]
  MIC: 4 µg/mL (≈ 9.08 µM)
[2]
  MIC: 2 µg/mL (≈ 4.54 µM)
[3]
  CC50 at 72 h: 243 µM
[4]
  MIC: 16 µg/mL (≈ 36.3 µM)
[5]
  MIC: > 128 µg/mL
[6]
  MIC: 2 µg/mL (≈ 4.54 µM)
[7]
  MIC: 128 µg/mL (≈ 291 µM)
[8]
  MIC: 16 µg/mL (≈ 36.3 µM)
[9]
  MIC: 16 µg/mL (≈ 36.3 µM)
[10]
  MIC: > 128 µg/mL
[11]
  MIC: 8 µg/mL (≈ 18.2 µM)
[12]
  MIC: 32 µg/mL (≈ 72.7 µM)
[13]
  MIC: 16 µg/mL (≈ 36.3 µM)

## CO/N=C1\CN(c2nc3c(cc2F)c(=O)c(C(=O)O)cn3C2CC2)CC1CN (centres undefined) [GEMIFLOXACIN]
[1]
  MIC: 0.5 µg/mL (≈ 1.28 µM)
[2]
  MIC: < 0.03 µg/mL
[4]
  MIC: 2 µg/mL (≈ 5.14 µM)
[5]
  MIC: 2 µg/mL (≈ 5.14 µM)
[6]
  MIC: < 0.03 µg/mL
[7]
  MIC: 0.125 µg/mL (≈ 0.321 µM)
[8]
  MIC: 0.06 µg/mL (≈ 0.154 µM)
[9]
  MIC: 0.06 µg/mL (≈ 0.154 µM)
[10]
  MIC: 4 µg/mL (≈ 10.3 µM)
[11]
  MIC: 0.06 µg/mL (≈ 0.154 µM)
[12]
  MIC: 2 µg/mL (≈ 5.14 µM)
[13]
  MIC: 0.06 µg/mL (≈ 0.154 µM)

## C[C@H]1COc2c(N3CCN(C)CC3)c(F)cc3c(=O)c(C(=O)O)cn1c23.C[C@H]1COc2c(N3CCN(C)CC3)c(F)cc3c(=O)c(C(=O)O)cn1c23.O [LEVOFLOXACIN]
[2]
  MIC: 0.5 µg/mL
[3]
  CC50 at 72 h: > 1000 µM
[5]
  MIC: 32 µg/mL
[6]
  MIC: 0.25 µg/mL
[7]
  MIC: 0.5 µg/mL
[8]
  MIC: 0.125 µg/mL
[9]
  MIC: 1 µg/mL
[10]
  MIC: 32 µg/mL
[12]
  MIC: 4 µg/mL
[13]
  MIC: 1 µg/mL
